From ChEMBL document CHEMBL3045565, “Microwave synthesis, characterization and bio-efficacy evaluation of novel chalcone based 6-carbethoxy-2-cyclohexen-1-one and 2H-indazol-3-ol derivatives” (Eur J Med Chem, 2013)
In brackets after ≈: the same amount, converted by molar mass.

Tests used:
Assay type in all cases: functional
[1] = test system: Dickeya chrysanthemi; assay: Antibacterial activity against Erwinia chrysanthemi ITCC B-40 assessed as as growth inhibition after 24 hr by broth dilution method; details: ITCC B-40, 24 h
Procedure, shortened: (§1)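 Broth dilution, with streptomycin as the standard. MIC was taken as the lowest concentration giving more than 90% bacterial inhibition.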

[2] = test system: Xanthomonas oryzae; assay: Antibacterial activity against Xanthomonas oryzae ITCC B-47 assessed as as growth inhibition at 100 ug/disk after 24 hr by disk diffusion method; details: ITCC B-47, 24 h, read-out: DIZ
[3] = test system: Dickeya chrysanthemi; assay: Antibacterial activity against Erwinia chrysanthemi ITCC B-40 assessed as as growth inhibition at 100 ug/disk after 24 hr by disk diffusion method; details: ITCC B-40, 24 h, read-out: DIZ
Procedure, shortened: (§2)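 Disk diffusion on nutrient agar. Strains kept on NA slants at 37 °C and subcultured in nutrient broth before testing. A log-phase culture was spread on solidified medium, and sterile disks were loaded with compound from DMSO stock. DMSO served as control, with commercial antibiotics for reference. Plates ran 24 h at 37 °C, and inhibition zones (mm) were read in quadruplicate.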

[4] = test system: Rhizoctonia solani; assay: Antifungal activity against Rhizoctonia solani ITCC 5563 by food poisoning method
Procedure, shortened: (§3)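 Poisoned food technique on PDA at several concentrations. A 5 mm mycelial plug from the growing edge of a 2-week-old colony was placed inoculum-side down at the plate centre. Plates incubated at 27 °C until control growth was nearly complete. Colony diameter measured, percent inhibition calculated against control, LC50 derived. Four replicates per treatment.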

[5] = test system: Athelia rolfsii; assay: Antifungal activity against Athelia rolfsii ITCC 6181 by food poisoning method; details: Agroathelia rolfsii; procedure, shortened: as §3
[6] = test system: Radical scavenging activity; assay: Antioxidant activity assessed as DPPH free radical scavenging activity after 20 min by UV-Vis spectrophotometric analysis; set-up: concentration or dose not given beside the values
Procedure, shortened: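 DPPH radical scavenging: samples were held at room temperature for 20 min in the dark, and absorbance was read at 517 nm. The control contained DMSO without compound, and methanol was used for baseline correction. Scavenging percentage was calculated from the absorbances.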

[7] = test system: Pseudomonas aeruginosa; assay: Antibacterial activity against Pseudomonas aeruginosa MTCC 2581 assessed as growth inhibition at 100 ug/disk after 24 hr by disk diffusion method; details: MTCC 2581, 24 h, read-out: DIZ; procedure, shortened: as §2
[8] = test system: Staphylococcus aureus; assay: Antibacterial activity against Staphylococcus aureus MTCC 3160 assessed as growth inhibition at 100 ug/disk after 24 hr by disk diffusion method; details: MTCC 3160, 24 h, read-out: DIZ; procedure, shortened: as §2
[9] = test system: Klebsiella pneumoniae; assay: Antibacterial activity against Klebsiella pneumoniae MTCC 7028 assessed as growth inhibition at 100 ug/disk after 24 hr by disk diffusion method; details: MTCC 7028, 24 h, read-out: DIZ; procedure, shortened: as §2
[10] = test system: Bacillus pumilus; assay: Antibacterial activity against Bacillus pumilus MTCC 2466 assessed as growth inhibition at 100 ug/disk after 24 hr by disk diffusion method; details: MTCC 2466, 24 h, read-out: DIZ; procedure, shortened: as §2
[11] = test system: Bacillus thuringiensis; assay: Antibacterial activity against Bacillus thuringiensis MTCC 6941 assessed as growth inhibition at 100 ug/disk after 24 hr by disk diffusion method; details: MTCC 6941, 24 h, read-out: DIZ; procedure, shortened: as §2
[12] = test system: Xanthomonas oryzae; assay: Antibacterial activity against Xanthomonas oryzae ITCC B-47 assessed as as growth inhibition at 25 ug/disk after 24 hr by disk diffusion method; details: ITCC B-47, 24 h, read-out: DIZ
[13] = test system: Dickeya chrysanthemi; assay: Antibacterial activity against Erwinia chrysanthemi ITCC B-40 assessed as as growth inhibition at 25 ug/disk after 24 hr by disk diffusion method; details: ITCC B-40, 24 h, read-out: DIZ
[14] = test system: Pseudomonas aeruginosa; assay: Antibacterial activity against Pseudomonas aeruginosa MTCC 2581 assessed as growth inhibition at 25 ug/disk after 24 hr by disk diffusion method; details: MTCC 2581, 24 h, read-out: DIZ
[15] = test system: Staphylococcus aureus; assay: Antibacterial activity against Staphylococcus aureus MTCC 3160 assessed as growth inhibition at 25 ug/disk after 24 hr by disk diffusion method; details: MTCC 3160, 24 h, read-out: DIZ
[16] = test system: Klebsiella pneumoniae; assay: Antibacterial activity against Klebsiella pneumoniae MTCC 7028 assessed as growth inhibition at 25 ug/disk after 24 hr by disk diffusion method; details: MTCC 7028, 24 h, read-out: DIZ
[17] = test system: Bacillus pumilus; assay: Antibacterial activity against Bacillus pumilus MTCC 2466 assessed as growth inhibition at 25 ug/disk after 24 hr by disk diffusion method; details: MTCC 2466, 24 h, read-out: DIZ
[18] = test system: Bacillus thuringiensis; assay: Antibacterial activity against Bacillus thuringiensis MTCC 6941 assessed as growth inhibition at 25 ug/disk after 24 hr by disk diffusion method; details: MTCC 6941, 24 h, read-out: DIZ
[19] = test system: Klebsiella pneumoniae; assay: Antibacterial activity against Klebsiella pneumoniae MTCC 7028 assessed as growth inhibition after 24 hr by broth dilution method; details: MTCC 7028, 24 h; procedure, shortened: as §1

Compound `CCOC(=O)C1C(=O)C=C(c2ccccc2)CC1c1ccc(OC)cc1` (stereo not given) has an MIC [1] of 5.9 µg/mL (≈ 16.8 µM), a zone of inhibition at 100 µg/disc [2] of 0 mm and a zone of inhibition at 100 µg/disc [3] of 15 mm. It also gave an LC50 [4] of 116 µg/mL (≈ 331 µM), an LC50 [5] of 347 µg/mL (≈ 990 µM) and an Activity [6] of 2.69%. It also gave a zone of inhibition at 100 µg/disc [7] of 0 mm, a zone of inhibition at 100 µg/disc [8] of 0 mm and a zone of inhibition at 100 µg/disc [9] of 0 mm. The zone of inhibition at 100 µg/disc [10] was 0 mm and the zone of inhibition at 100 µg/disc [11] was 0 mm.
`CCOC(=O)C1C(=O)C=C(c2ccc(Cl)cc2)CC1c1ccc(OC)cc1` (stereo not given) showed an MIC [1] of 73.6 µg/mL (≈ 191 µM), a zone of inhibition at 100 µg/disc [2] of 0 mm and a zone of inhibition at 100 µg/disc [3] of 15 mm. It also gave an LC50 [4] of 58 µg/mL (≈ 151 µM), an LC50 [5] of 372 µg/mL (≈ 967 µM) and an Activity [6] of 4.74%. For the same compound, the zone of inhibition at 100 µg/disc [7] was 0 mm, the zone of inhibition at 100 µg/disc [8] was 0 mm and the zone of inhibition at 100 µg/disc [9] was 0 mm. For the same compound, the zone of inhibition at 100 µg/disc [10] was 0 mm and the zone of inhibition at 100 µg/disc [11] was 0 mm.
In the case of `CN[C@@H]1[C@H](O[C@H]2[C@H](O[C@H]3[C@H](O)[C@@H](O)[C@H](N=C(N)N)[C@@H](O)[C@@H]3N=C(N)N)O[C@@H](C)[C@]2(O)C=O)O[C@@H](CO)[C@H](O)[C@H]1O` [STREPTOMYCIN], the MIC [1] is reported as 4.6 µg/mL (≈ 7.91 µM), the zone of inhibition at 25 µg/disc [12] is reported as 20 mm and the zone of inhibition at 25 µg/disc [13] is reported as 20 mm. It also gave a zone of inhibition at 25 µg/disc [14] of 20 mm, a zone of inhibition at 25 µg/disc [15] of 20 mm and a zone of inhibition at 25 µg/disc [16] of 20 mm. For the same compound, the zone of inhibition at 25 µg/disc [17] was 15 mm, the zone of inhibition at 25 µg/disc [18] was 20 mm and the MIC [19] was 3.1 µg/mL (≈ 5.33 µM).
Work on `NC[C@H]1O[C@H](O[C@H]2[C@H](O)[C@@H](O[C@H]3O[C@H](CO)[C@@H](O)[C@H](N)[C@H]3O)[C@H](N)C[C@@H]2N)[C@H](O)[C@@H](O)[C@@H]1O` [KANAMYCIN] yielded a zone of inhibition at 25 µg/disc [12] of 0 mm, a zone of inhibition at 25 µg/disc [13] of 0 mm and a zone of inhibition at 25 µg/disc [14] of 0 mm. The zone of inhibition at 25 µg/disc [15] was 10 mm, the zone of inhibition at 25 µg/disc [16] was 15 mm and the zone of inhibition at 25 µg/disc [17] was 0 mm. It also gave a zone of inhibition at 25 µg/disc [18] of 15 mm.
With `CC1(C)S[C@@H]2[C@H](NC(=O)[C@H](N)c3ccccc3)C(=O)N2[C@H]1C(=O)O` [AMPICILLIN] the zone of inhibition at 25 µg/disc [12] was 5 mm, the zone of inhibition at 25 µg/disc [13] was 20 mm and the zone of inhibition at 25 µg/disc [14] was 10 mm. The zone of inhibition at 25 µg/disc [15] was 10 mm, the zone of inhibition at 25 µg/disc [16] was 10 mm and the zone of inhibition at 25 µg/disc [17] was 20 mm. It also gave a zone of inhibition at 25 µg/disc [18] of 0 mm.
